Source: ChEMBL document CHEMBL1932924, “Design, synthesis, and biological evaluation of 4-phenylpyrrole derivatives as novel androgen receptor antagonists” (Bioorg Med Chem, 2012)
≈ marks a conversion by molar mass, not a printed value.

Key:
[1] = target: T1, Androgen receptor (Homo sapiens, UniProt P10275, T878A); assay: Antagonist activity at human androgen receptor T877A mutant expressed in COS7 cells assessed as inhibition of DHT-induced luciferase activity after 24 hrs by reporter gene assay; assay type: functional, cell-based, COS-7
T1 sequence (P10275 whole entry T878A): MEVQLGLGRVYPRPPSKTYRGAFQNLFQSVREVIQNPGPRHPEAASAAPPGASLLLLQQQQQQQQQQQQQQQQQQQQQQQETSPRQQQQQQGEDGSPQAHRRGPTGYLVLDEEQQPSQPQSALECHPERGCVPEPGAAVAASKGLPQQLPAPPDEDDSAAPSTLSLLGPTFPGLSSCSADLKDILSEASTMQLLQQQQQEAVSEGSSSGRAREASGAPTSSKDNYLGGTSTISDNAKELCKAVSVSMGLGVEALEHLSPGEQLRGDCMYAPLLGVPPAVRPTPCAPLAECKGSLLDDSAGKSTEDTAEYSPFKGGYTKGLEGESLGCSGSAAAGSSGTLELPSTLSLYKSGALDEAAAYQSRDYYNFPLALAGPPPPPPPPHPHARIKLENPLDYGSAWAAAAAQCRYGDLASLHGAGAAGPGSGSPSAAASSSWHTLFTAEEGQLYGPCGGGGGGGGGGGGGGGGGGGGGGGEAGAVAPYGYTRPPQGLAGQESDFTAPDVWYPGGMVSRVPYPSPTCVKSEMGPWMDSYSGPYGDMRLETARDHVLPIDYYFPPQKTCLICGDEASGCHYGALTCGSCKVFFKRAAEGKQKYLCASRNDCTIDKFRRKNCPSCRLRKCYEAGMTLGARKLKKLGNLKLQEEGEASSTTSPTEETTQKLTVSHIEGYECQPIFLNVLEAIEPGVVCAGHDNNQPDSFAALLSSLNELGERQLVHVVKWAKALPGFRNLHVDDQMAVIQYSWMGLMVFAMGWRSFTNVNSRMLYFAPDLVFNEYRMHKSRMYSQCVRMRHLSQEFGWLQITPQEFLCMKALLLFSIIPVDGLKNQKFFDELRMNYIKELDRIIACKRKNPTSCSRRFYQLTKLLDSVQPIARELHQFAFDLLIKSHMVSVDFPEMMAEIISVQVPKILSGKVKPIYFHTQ

[2] = Antitumor activity against human JDCaP cells expressing wild type AR xenografted in testosterone propionate-challenged castrated BALB/c nude mouse assessed as decrease in tumor volume at 6.25 mg/kg, po bid administered for 29 days measured on day 28 relative to control; assay type: functional
In short: (§1)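 Nude mice carrying JDCaP tumours, n = 7 per group, castrated and given s.c. testosterone propionate 0.2 mg/kg once daily for 29 days. Oral twice-daily dosing in 0.5% methylcellulose over the same period; controls get vehicle plus TP. Tumour volume measured weekly. T/C = increase in tumour volume versus control × 100.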

[3] = Antitumor activity against human LNCaP-FGC cells expressing androgen receptor W741C/[…] mutant xenografted in castrated BALB/c nude mouse assessed as decrease in prostate specific antigen level in plasma at 25 mg/kg, po bid administered for 29 days measured on day 28 (reference value: 35.8 +/- 10.7 ng/mL); assay type: functional, LNCaP-Clone-FGC
[4] = target: T2, Androgen receptor (Homo sapiens, UniProt P10275); assay: Agonist activity at human androgen receptor expressed in COS7 cells assessed as luciferase activity after 24 hrs by reporter gene assay; assay type: functional, cell-based, COS-7
T2 sequence (P10275 whole entry): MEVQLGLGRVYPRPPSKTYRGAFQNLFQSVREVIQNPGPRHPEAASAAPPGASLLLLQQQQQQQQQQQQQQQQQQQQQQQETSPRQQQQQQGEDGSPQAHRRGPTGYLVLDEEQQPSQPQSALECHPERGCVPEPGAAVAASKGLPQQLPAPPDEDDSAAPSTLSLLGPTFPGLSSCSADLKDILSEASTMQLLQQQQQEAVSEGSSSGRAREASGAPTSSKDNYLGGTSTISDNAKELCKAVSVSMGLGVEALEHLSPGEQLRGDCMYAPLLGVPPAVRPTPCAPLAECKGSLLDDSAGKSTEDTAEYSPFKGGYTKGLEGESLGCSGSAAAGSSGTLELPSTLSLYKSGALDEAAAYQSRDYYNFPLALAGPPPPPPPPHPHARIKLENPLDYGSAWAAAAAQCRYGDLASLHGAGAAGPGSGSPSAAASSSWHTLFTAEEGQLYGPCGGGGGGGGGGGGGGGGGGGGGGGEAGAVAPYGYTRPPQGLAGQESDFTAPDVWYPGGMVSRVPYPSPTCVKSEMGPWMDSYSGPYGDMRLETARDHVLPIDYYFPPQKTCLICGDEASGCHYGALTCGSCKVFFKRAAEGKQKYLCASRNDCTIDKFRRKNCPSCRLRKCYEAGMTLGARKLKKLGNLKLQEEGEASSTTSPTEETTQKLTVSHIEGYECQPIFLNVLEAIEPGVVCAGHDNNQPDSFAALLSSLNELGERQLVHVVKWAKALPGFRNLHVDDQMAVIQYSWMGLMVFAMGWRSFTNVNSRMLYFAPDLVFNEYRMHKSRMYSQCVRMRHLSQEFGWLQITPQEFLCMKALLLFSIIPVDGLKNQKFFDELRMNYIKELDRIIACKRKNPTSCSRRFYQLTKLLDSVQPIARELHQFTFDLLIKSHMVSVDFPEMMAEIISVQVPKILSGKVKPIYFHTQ

[5] = test system: Mus musculus; assay: Toxicity in BALB/c mouse assessed as body weight at 25 mg/kg, po bid administered for 29 days measured on day 28 (reference value: 17.6 +/- 0.4g); assay type: organism-based; parameters: dose 25 mg/kg, route oral; settings: in vivo, 696 h
[6] = target: T2, Androgen receptor; assay: Displacement of [17-alpha-methyl-3H]-mibolerone from human androgen receptor expressed in HEK293 derived FreeStyle293F cells after 3 hrs; assay type: cell-based
[7] = Antitumor activity against human JDCaP cells expressing wild type AR xenografted in testosterone propionate-challenged castrated BALB/c nude mouse assessed as decrease in tumor volume at 3.125 mg/kg, po bid administered for 29 days measured on day 28 relative to control; assay type: functional; in short: as §1
[8] = Mean residence time in mouse at 5 mg/kg, po; assay type: ADME, organism-based; parameters: dose 5 mg/kg, route oral; settings: in vivo
In short: (§2)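 Mice given a single oral 5 mg/kg dose; n = 3. AUC, bioavailability (F) and mean residence time derived from plasma exposure.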

[9] = test system: Mus musculus; assay: Antiandrogenic activity in ICR mouse assessed as ventral prostate weight at 7.5 mg/kg, po bid administered for 7 days (reference value: 14.6 +/- […]); assay type: functional, Prostate gland
In short: (§3)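 8-week-old male ICR mice, intact, dosed orally for seven days; n = 8 per group. Ventral prostate weighed the day after the last dose. Reduction = decrease in test group ÷ decrease in castrated group × 100. Controls are vehicle-treated mice. Significance by Williams test or unpaired Student's test versus control.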

[10] = test system: Mus musculus; assay: Antiandrogenic activity in ICR mouse assessed as reduction of ventral prostate weight at 2.5 mg/kg, po bid administered for 7 days relative to control; assay type: functional, Prostate gland; parameters: scale not given: the % may be the effect or the level left; in short: as §3
[11] = Solubility in aqueous buffer solution at pH 6.8; assay type: physicochemical
In short: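 DMSO stock added to aqueous buffer at pH 6.8 and incubated. Precipitate removed by filtration; filtrate concentration measured by HPLC.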

[12] = test system: Mus musculus; assay: Antiandrogenic activity in ICR mouse assessed as reduction of ventral prostate weight at 25 mg/kg, po bid administered for 7 days relative to control; assay type: functional, Prostate gland; parameters: scale not given: the % may be the effect or the level left; in short: as §3
[13] = target: T3, Androgen receptor (Homo sapiens, UniProt P10275, W742C); assay: Antagonist activity at human androgen receptor W741C mutant expressed in COS7 cells assessed as inhibition of DHT-induced luciferase activity after 24 hrs by reporter gene assay; assay type: functional, cell-based, COS-7
T3 sequence (P10275 whole entry W742C): as the sequence (P10275 whole entry T878A) above, with W742C, A878T counted along it

[14] = test system: Mus musculus; assay: Antiandrogenic activity in ICR mouse assessed as reduction of ventral prostate weight at 7.5 mg/kg, po bid administered for 7 days relative to control; assay type: functional, Prostate gland; parameters: scale not given: the % may be the effect or the level left; in short: as §3
[15] = target: T3, Androgen receptor; assay: Agonist activity at human androgen receptor W741C mutant expressed in COS7 cells assessed as luciferase activity after 24 hrs by reporter gene assay; assay type: functional, cell-based, COS-7
[16] = target: T1, Androgen receptor; assay: Displacement of [17-alpha-methyl-3H]-mibolerone from human androgen receptor T877A mutant expressed in HEK293 derived FreeStyle293F cells after 3 hrs; assay type: cell-based
[17] = Antitumor activity against human JDCaP cells expressing wild type AR xenografted in testosterone propionate-challenged castrated BALB/c nude mouse assessed as decrease in tumor volume at 6.25 mg/kg, po bid administered for 29 days measured on day 28 (reference value: 681.8 +/- 75 mm3); assay type: functional; in short: as §1
[18] = Oral bioavailability in mouse at 5 mg/kg; assay type: ADME, organism-based; settings: in vivo; in short: as §2
[19] = AUC in mouse at 5 mg/kg, po; assay type: ADME, organism-based; parameters: dose 5 mg/kg, route oral; settings: plasma; in short: as §2
[20] = test system: Mus musculus; assay: Antiandrogenic activity in ICR mouse assessed as ventral prostate weight at 2.5 mg/kg, po bid administered for 7 days (reference value: 14.6 +/- […]); assay type: functional, Prostate gland; in short: as §3
[21] = target: T1, Androgen receptor; assay: Agonist activity at human androgen receptor T877A mutant expressed in COS7 cells assessed as luciferase activity after 24 hrs by reporter gene assay; assay type: functional, cell-based, COS-7
[22] = Antitumor activity against human LNCaP-FGC cells expressing androgen receptor W741C/[…] mutant xenografted in castrated BALB/c nude mouse assessed as effect on tumor volume at 25 mg/kg, po bid administered for 29 days measured on day 28 (reference value: 402 +/- 47.7 mm3); assay type: functional, LNCaP-Clone-FGC
[23] = test system: Mus musculus; assay: Antiandrogenic activity in ICR mouse assessed as ventral prostate weight at 25 mg/kg, po bid administered for 7 days (reference value: 14.6 +/- […]); assay type: functional, Prostate gland; in short: as §3
[24] = Antitumor activity against human JDCaP cells expressing wild type AR xenografted in testosterone propionate-challenged castrated BALB/c nude mouse assessed as decrease in tumor volume at 3.125 mg/kg, po bid administered for 29 days measured on day 28 (reference value: 681.8 +/- 75 mm3); assay type: functional; in short: as §1
[25] = Antitumor activity against human LNCaP-FGC cells expressing androgen receptor W741C/[…] mutant xenografted in castrated BALB/c nude mouse assessed as effect on tumor volume at 25 mg/kg, po bid administered for 29 days measured on day 28 relative to control; assay type: functional, LNCaP-Clone-FGC
[26] = target: T2, Androgen receptor; assay: Antagonist activity at human androgen receptor expressed in COS7 cells assessed as inhibition of DHT-induced luciferase activity after 24 hrs by reporter gene assay; assay type: functional, cell-based, COS-7
[27] = Antitumor activity against human LNCaP-FGC cells expressing androgen receptor W741C/[…] mutant xenografted in castrated BALB/c nude mouse assessed as effect on tumor volume at 20 mg/kg, po qd administered for 29 days measured on day 28 (reference value: 402 +/- 47.7 mm3); assay type: functional, LNCaP-Clone-FGC
[28] = Antitumor activity against human LNCaP-FGC cells expressing androgen receptor W741C/[…] mutant xenografted in castrated BALB/c nude mouse assessed as decrease in prostate specific antigen level in plasma at 20 mg/kg, po qd administered for 29 days measured on day 28 (reference value: 35.8 +/- 10.7 ng/mL); assay type: functional, LNCaP-Clone-FGC
In short: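 LNCaP-cxD2 flank xenografts in castrated BALB/c nude mice (n=7), grouped at ~200 mm3. Oral dosing for 29 days from castration, vehicle 0.5% methylcellulose. Blood taken at study end for plasma PSA.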

[29] = Antitumor activity against human LNCaP-FGC cells expressing androgen receptor W741C/[…] mutant xenografted in castrated BALB/c nude mouse assessed as effect on tumor volume at 20 mg/kg, po qd administered for 29 days measured on day 28 relative to control; assay type: functional, LNCaP-Clone-FGC
In short: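 LNCaP-cxD2 flank xenografts in BALB/c nude mice, grouped at ~200 mm3 (n=7) and castrated next day. Oral dosing for 29 days, vehicle 0.5% methylcellulose. Weekly caliper volumes. T/C = tumour volume increase vs castration (vehicle) group × 100.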

[30] = Antitumor activity against human JDCaP cells expressing wild type AR xenografted in testosterone propionate-challenged castrated BALB/c nude mouse assessed as decrease in tumor volume at 20 mg/kg, po bid administered for 29 days measured on day 28 (reference value: 1736.6 +/- 486.2 mm3); assay type: functional
In short: (§4)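 JDCaP tumours in nude mice (n=7) castrated the day after grouping. Testosterone propionate 0.2 mg/kg sc once daily for 29 days. Oral drug or 0.5% methylcellulose vehicle for the same period. Tumour volume measured weekly. T/C = volume increase vs testosterone-treated vehicle control × 100.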

[31] = test system: Mus musculus; assay: Antiandrogenic activity in ICR mouse assessed as reduction of ventral prostate weight at 100 mg/kg, po qd administered for 7 days relative to control; assay type: functional, Prostate gland; parameters: scale not given: the % may be the effect or the level left
In short: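 Male ICR mice, 8 weeks old, n=8, dosed orally for seven days with vehicle and castrated groups. Prostate weighed the day after the last dose. % reduction = treated-group weight decrease ÷ castrated-group decrease × 100.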

[32] = test system: Mus musculus; assay: Toxicity in BALB/c mouse assessed as body weight at 20 mg/kg, po qd administered for 29 days measured on day 28 (reference value: 17.6 +/- 0.4g); assay type: organism-based; parameters: dose 20 mg/kg, route oral; settings: in vivo, 696 h
[33] = Antitumor activity against human JDCaP cells expressing wild type AR xenografted in testosterone propionate-challenged castrated BALB/c nude mouse assessed as decrease in tumor volume at 20 mg/kg, po qd administered for 29 days measured on day 28 relative to control; assay type: functional; in short: as §4

Compound	IC50 [1] [nM]	EC50 [4] [nM]	IC50 [6] [nM]	solubility [11] [µg/mL]	IC50 [13] [nM]	EC50 [15] [nM]	IC50 [16] [nM]	EC50 [21] [nM]	IC50 [26] [nM]	other results
Cc1c(C#N)c(-c2ccc(C#N)cc2)c(C)n1Cc1cnc(Cl)c(CO)c1	110	> 10000	37	15 (≈ 39.8 µM)	280	> 10000	100	> 10000	25	T/C [2]: -44.8%; Activity [3]: 1 ng/mL; Activity [5]: 22.9 g; T/C [7]: -44.7%; MRT [8]: 4.85 h; Activity [9]: 12.2 mg; Activity [10]: 16%; Activity [12]: 74%; Activity [14]: 31%; Activity [17]: 94.8 mm3; bioavailability [18]: 104%; AUC [19]: 19200 ng·h/mL; Activity [20]: 13.4 mg; Activity [22]: 269.3 mm3; Activity [23]: 8.9 mg; Activity [24]: 88.4 mm3; T/C [25]: 15.8%
Cc1c(C#N)c(-c2ccc(C#N)cc2)c(C)n1Cc1cccnc1	190	2200	3.4	5.1 (≈ 16.3 µM)	180	3600	23	> 10000	65	
Cc1c(C#N)c(-c2ccc(C#N)cc2)c(C)n1Cc1ccc(Cl)nc1	100	> 10000	9	0.83 (≈ 2.39 µM)	910	> 10000	24	> 10000	45	
CC(O)(CS(=O)(=O)c1ccc(F)cc1)C(=O)Nc1ccc(C#N)c(C(F)(F)F)c1 (stereo unspecified) [BICALUTAMIDE]										Activity [27]: 461.5 mm3; Activity [28]: 38.5 ng/mL; T/C [29]: 137.9%; Activity [30]: 212.2 mm3; Activity [31]: 40%; Activity [32]: 17.9 g; T/C [33]: -70.2%
